Measurements reported in ChEMBL document CHEMBL1157420, “2-phenyl-4-piperazinylbenzimidazoles: orally active inhibitors of the gonadotropin releasing hormone (GnRH) receptor” (Bioorg Med Chem, 2008).

What was measured:
[1] = molecular target: T1, 5-hydroxytryptamine receptor 1B (Homo sapiens, UniProt P28222); test: Binding affinity to human 5HT1B receptor at 1000 nM
[2] = molecular target: T2, Gonadotropin-releasing hormone receptor (Homo sapiens, UniProt P30968); test: Displacement of [125I]-(D-Trp6)LHRH from human recombinant GnRH receptor
T2 sequence (P30968 whole entry): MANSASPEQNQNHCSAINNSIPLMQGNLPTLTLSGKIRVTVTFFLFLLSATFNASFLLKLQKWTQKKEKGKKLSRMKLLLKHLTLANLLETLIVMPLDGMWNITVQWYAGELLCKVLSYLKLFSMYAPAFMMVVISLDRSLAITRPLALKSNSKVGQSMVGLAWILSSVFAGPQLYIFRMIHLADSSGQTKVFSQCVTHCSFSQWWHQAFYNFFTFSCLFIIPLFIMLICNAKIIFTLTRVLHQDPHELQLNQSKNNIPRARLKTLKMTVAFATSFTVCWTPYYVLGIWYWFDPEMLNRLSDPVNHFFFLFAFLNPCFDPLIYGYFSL
Procedure, shortened: (§1)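 Membranes from recombinant cells expressing human or rat GnRH receptor, made in 25 mM Tris-Cl pH 7.4 with 0.1% sodium azide and 0.1% BSA. 50 μg protein incubated with about 50,000 cpm 125I-(D-Trp6)-LHRH for 2 h at 4 °C, with increasing unlabeled competitor. Filtered on BSA-presoaked glass-fiber filters, washed twice, counted by gamma counter. Percent inhibition and IC50 derived.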

[3] = molecular target: T3, 5-hydroxytryptamine receptor 1A (Homo sapiens, UniProt P08908); test: Binding affinity to human 5HT1A receptor; details: read-out: Ki
T3 sequence (P08908 whole entry): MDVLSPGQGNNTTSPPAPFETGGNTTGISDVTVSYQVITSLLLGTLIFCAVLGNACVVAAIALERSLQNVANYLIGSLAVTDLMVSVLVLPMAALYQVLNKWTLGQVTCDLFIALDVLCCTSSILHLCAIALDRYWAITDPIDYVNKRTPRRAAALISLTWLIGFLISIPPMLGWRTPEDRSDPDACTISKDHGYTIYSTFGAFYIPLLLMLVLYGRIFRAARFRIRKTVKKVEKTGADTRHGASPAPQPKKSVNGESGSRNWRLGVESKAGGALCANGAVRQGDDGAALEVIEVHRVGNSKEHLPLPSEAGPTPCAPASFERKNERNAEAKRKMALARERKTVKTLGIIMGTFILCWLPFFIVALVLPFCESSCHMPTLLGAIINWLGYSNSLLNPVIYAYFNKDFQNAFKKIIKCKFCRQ

[4] = molecular target: T4, Gonadotropin-releasing hormone receptor (Rattus norvegicus, UniProt P30969); test: Antagonist activity at […] GnRH receptor in CO2 asphyxiated rat primary pituitary cells assessed as reduction in (D-Trp6)LHRH-induced LH release; format: functional, cell-based, Pituitary gland cell
T4 sequence (P30969 whole entry): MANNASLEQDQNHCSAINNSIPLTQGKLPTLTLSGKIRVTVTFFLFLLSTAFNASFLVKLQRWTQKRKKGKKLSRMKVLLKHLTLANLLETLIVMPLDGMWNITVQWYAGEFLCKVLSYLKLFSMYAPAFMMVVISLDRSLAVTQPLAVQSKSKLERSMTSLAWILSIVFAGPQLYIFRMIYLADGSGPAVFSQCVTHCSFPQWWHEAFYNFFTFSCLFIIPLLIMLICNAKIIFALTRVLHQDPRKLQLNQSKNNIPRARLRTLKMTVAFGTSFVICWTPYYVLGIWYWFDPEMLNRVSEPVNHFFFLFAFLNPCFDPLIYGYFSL
Procedure, shortened: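 Anterior pituitaries from adult rats were minced, dissociated and plated at 30,000 cells/well in DMEM with 25 mM Hepes and 10% FBS, then cultured 72 h at 37 °C, 5% CO2. After washing, cells were treated 3 h in 0.1% BSA medium with an antagonist dose response plus an ED50 concentration of D-Trp6-LHRH. LH in medium measured by RIA; cell toxicity checked by CellTiter-Glo.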

[5] = molecular target: T5, 5-hydroxytryptamine receptor 1D (Homo sapiens, UniProt P28221); test: Binding affinity to human 5HT1D receptor at 1000 nM
[6] = molecular target: T4, Gonadotropin-releasing hormone receptor; test: Displacement of [125I]-(D-Trp6)LHRH from rat recombinant GnRH receptor; procedure, shortened: as §1
[7] = molecular target: T2, Gonadotropin-releasing hormone receptor; test: Antagonist activity at human recombinant GnRH receptor assessed as reduction in (D-Trp6)LHRH-induced myo-(1,2)-[3H]inositol production; format: functional
Procedure, shortened: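 Recombinant cells expressing human GnRH receptor, pre-labeled with myo-(1,2)-3H-inositol, incubated 1 h in medium with lithium chloride and D-Trp6-LHRH, with or without antagonist. Cells then lysed and labeled inositol phosphates separated from inositol by […] and counted. Run in triplicate, repeated in three independent experiments; IC50 derived.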

[8] = molecular target: T5, 5-hydroxytryptamine receptor 1D; test: Binding affinity to human 5HT1D receptor
[9] = molecular target: T1, 5-hydroxytryptamine receptor 1B; test: Binding affinity to human 5HT1B receptor
[10] = molecular target: T6, Gonadotropin-releasing hormone receptor (Homo sapiens) (UniProt P30968); test: Displacement of [125I]-(D-Trp6)LHRH from human recombinant GnRH receptor at 10 uM; procedure, shortened: as §1
T6 sequence (whole entry): T2 sequence (P30968 whole entry)

T1 sequence (P28222 whole entry): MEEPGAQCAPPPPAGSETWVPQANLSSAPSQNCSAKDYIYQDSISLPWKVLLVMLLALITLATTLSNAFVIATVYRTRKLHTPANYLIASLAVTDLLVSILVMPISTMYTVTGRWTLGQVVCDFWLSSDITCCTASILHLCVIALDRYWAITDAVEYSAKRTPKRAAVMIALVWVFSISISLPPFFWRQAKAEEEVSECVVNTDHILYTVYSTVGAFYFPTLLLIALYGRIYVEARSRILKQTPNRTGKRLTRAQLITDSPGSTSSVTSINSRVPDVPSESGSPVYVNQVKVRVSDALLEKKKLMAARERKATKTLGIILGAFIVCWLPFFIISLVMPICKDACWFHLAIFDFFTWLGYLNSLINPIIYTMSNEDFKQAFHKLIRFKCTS
T5 sequence (P28221 whole entry): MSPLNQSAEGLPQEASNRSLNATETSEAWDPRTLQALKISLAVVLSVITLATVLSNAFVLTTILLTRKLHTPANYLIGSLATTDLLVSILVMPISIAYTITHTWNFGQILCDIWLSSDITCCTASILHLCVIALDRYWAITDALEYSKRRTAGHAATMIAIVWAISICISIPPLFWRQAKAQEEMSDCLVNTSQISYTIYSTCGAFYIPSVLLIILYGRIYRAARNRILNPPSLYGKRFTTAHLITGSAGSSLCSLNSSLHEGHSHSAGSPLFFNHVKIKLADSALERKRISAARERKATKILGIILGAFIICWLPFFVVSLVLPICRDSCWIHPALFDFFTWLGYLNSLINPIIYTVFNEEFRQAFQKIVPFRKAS

SMILES	IC50 [2]	IC50 [6]	IC50 [7]	Activity [10]	other results
FC(F)(F)c1nc2c(N3CCN(CCOc4cccc5[nH]c(=S)[nH]c45)CC3)cccc2[nH]1	790 nM	21000 nM	4500 nM	–	inhibition [1]: 67%; Ki [3]: 2.8 nM; IC50 [4]: 76000 nM; inhibition [5]: 67%
FC(F)(F)c1nc2c(N3CCN(CCOc4cccc5nc(C(F)(F)F)[nH]c45)CC3)cccc2[nH]1	1500 nM	15000 nM	9200 nM	–	Ki [8]: 0.55 nM; Ki [3]: 19 nM; Ki [9]: 60 nM; IC50 [4]: 83000 nM
Cn1c(C(F)(F)F)nc2c(N3CCN(CCOc4cccc5[nH]c(C(F)(F)F)nc45)CC3)cccc21	–	–	–	5%	–
O=c1[nH]c2cccc(N3CCN(CCOc4cccc5nc(C(F)(F)F)[nH]c45)CC3)c2[nH]1	–	–	–	8%	–
FC(F)(F)c1nc2c(N3CCN(CCOc4ccc5[nH]c(=S)[nH]c5c4)CC3)cccc2[nH]1	4500 nM	–	–	–	–
Cn1c(C(F)(F)F)nc2c(N3CCN(CCOc4cccc5[nH]c(=S)[nH]c45)CC3)cccc21	–	–	–	8%	–
S=c1[nH]c2cccc(OCCN3CCN(c4cccc5[nH]cnc45)CC3)c2[nH]1	–	–	–	5%	–
S=c1[nH]c2cccc(OCCN3CCN(c4cccc5[nH]c(-c6ccccc6)nc45)CC3)c2[nH]1	11000 nM	–	–	–	–
CC(C)(C)c1ccc(-c2nc3c(N4CCN(Cc5ccc6[nH]c(=O)c(=O)[nH]c6c5)CC4)cccc3[nH]2)cc1	4.9 nM	40 nM	1.7 nM	–	IC50 [4]: 25 nM
CC(C)(C)c1ccc(-c2nc3c(N4CCN(Cc5cccc6[nH]c(=O)[nH]c56)CC4)cccc3[nH]2)cc1	8.7 nM	680 nM	63 nM	–	IC50 [4]: 1500 nM
FC(F)(F)c1nc2cc(N3CCN(CCOc4cccc5[nH]c(=S)[nH]c45)CC3)ccc2[nH]1	–	–	–	11%	–
FC(F)(F)c1nc2cccc(OCCN3CCN(c4cccc5[nH]c(=S)[nH]c45)CC3)c2[nH]1	–	–	–	42%	–
FC(F)(F)C(F)(F)c1nc2c(N3CCN(CCOc4cccc5[nH]c(=S)[nH]c45)CC3)cccc2[nH]1	6300 nM	> 100000 nM	–	–	–
CC(C)c1ccc(-c2nc3c(N4CCN(CCOc5cccc6nc(C(F)(F)F)[nH]c56)CC4)cccc3[nH]2)cc1	120 nM	990 nM	450 nM	–	–
CCc1ccc(-c2nc3c(N4CCN(CCOc5cccc6[nH]c(=S)[nH]c56)CC4)cccc3[nH]2)cc1	120 nM	3900 nM	640 nM	–	–
Cc1cccc(-c2nc3c(N4CCN(CCOc5cccc6[nH]c(=S)[nH]c56)CC4)cccc3[nH]2)c1	–	–	–	47%	–
FC(F)(F)c1nc2c(N3CCN(Cc4cccc5nc(C(F)(F)F)[nH]c45)CC3)cccc2[nH]1	9500 nM	64000 nM	21000 nM	–	–
Cc1ccc(-c2nc3c(N4CCN(CCOc5cccc6[nH]c(=S)[nH]c56)CC4)cccc3[nH]2)cc1	1300 nM	–	2800 nM	–	–
